What was measured:
Format in all cases: functional
SW1573 [1] = test: Antiproliferative activity against human SW1573 cells after 48 hrs by SRB assay; details: SW1573, 48 h
Summary of the method: (§1)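 NCI protocol, SRB read-out after 48 h continuous drug exposure. GI50, TGI and LC50 derived; 100 μM was the top concentration tested, with TGI and LC50 reported only when under 100 μM. GI50 values are means of two to four experiments ± standard deviation.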

WiDr [2] = test: Antiproliferative activity against human WiDr cells after 48 hrs by SRB assay; summary of the method: as §1
A2780 = test: Antiproliferative activity against human A2780 cells after 48 hrs by SRB assay; details: A2780, 48 h; summary of the method: as §1
WiDr [3] = test: Cell cycle arrest in human WiDr cells assessed as accumulation at G2/M phase at 20 uM after 24 hrs relative to control
Summary of the method: (§2)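 Cells seeded at 0.7–1 × 10⁶ per well and left 24 h, then exposed 24 h to 10 or 20 μM beside untreated controls. Trypsinized, fixed in ice-cold 70% ethanol overnight at −20 °C, treated with RNAse and propidium iodide 30 min at 37 °C in the dark. DNA content read by flow cytometry (25,000 cells/sample); G2/M percentage compared with control.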

WiDr [4] = test: Cell cycle arrest in human WiDr cells assessed as accumulation at G2/M phase at 10 uM after 24 hrs relative to control; summary of the method: as §2
SW1573 [5] = test: Cell cycle arrest in human SW1573 cells assessed as accumulation at G2/M phase at 10 uM after 24 hrs relative to control; summary of the method: as §2
SW1573 [6] = test: Cell cycle arrest in human SW1573 cells assessed as accumulation at G2/M phase at 20 uM after 24 hrs relative to control; summary of the method: as §2

GI50 (SW1573 [1])	GI50 (A2780)	SMILES	GI50 (WiDr [2])	further results
> 100 µM	> 100 µM	Cc1ccc(S(=O)(=O)N2CC[C@@H](Cl)C[C@@H]2c2ccccc2)cc1	37 µM	–
21 µM	27 µM	Cc1ccc(S(=O)(=O)N2CCC(Br)=CC2Cc2ccccc2)cc1 (centres undefined)	24 µM	TGI (SW1573 [1]): 78 µM; TGI (WiDr [2]): 71 µM; TGI (A2780): 77 µM
82 µM	> 100 µM	Cc1ccc(S(=O)(=O)N2CC[C@@H](Br)C[C@@H]2C2CCCCC2)cc1	14 µM	–
> 100 µM	> 100 µM	Cc1ccc(S(=O)(=O)N2CC=C(Cl)CC2)cc1	> 100 µM	–
65 µM	44 µM	Cc1ccc(S(=O)(=O)N2CCC(Br)=CC2C2CCCCC2)cc1 (centres undefined)	18 µM	–
19 µM	36 µM	Cc1ccc(S(=O)(=O)N2CC[C@@H](Cl)C[C@@H]2CC(C)C)cc1	22 µM	–
31 µM	35 µM	Cc1ccc(S(=O)(=O)N2CCC(Cl)=CC2CC(C)C)cc1 (centres undefined)	21 µM	–
> 100 µM	> 100 µM	CCCCCCC[C@H]1C[C@H](Br)CCN1S(=O)(=O)c1ccc(C)cc1	> 100 µM	–
> 100 µM	> 100 µM	Cc1ccc(S(=O)(=O)N2CC=C(Br)CC2)cc1	> 100 µM	–
49 µM	> 100 µM	CCCCCCCC1C=C(Br)CCN1S(=O)(=O)c1ccc(C)cc1 (centres undefined)	40 µM	–
73 µM	63 µM	Cc1ccc(S(=O)(=O)N2CC[C@@H](Br)C[C@@H]2Cc2ccccc2)cc1	37 µM	–
54 µM	49 µM	Cc1ccc(S(=O)(=O)N2CCC(Br)=CC2c2ccccc2)cc1 (centres undefined)	29 µM	–
62 µM	39 µM	Cc1ccc(S(=O)(=O)N2CCC(Cl)=CC2C2CCCCC2)cc1 (centres undefined)	24 µM	–
12 µM	19 µM	Cc1ccc(S(=O)(=O)N2CC[C@@H](Cl)C[C@@H]2Cc2ccccc2)cc1	20 µM	TGI (SW1573 [1]): 66 µM; TGI (A2780): 50 µM
26 µM	36 µM	Cc1ccc(S(=O)(=O)N2CCC(Br)=CC2CC(C)C)cc1 (centres undefined)	16 µM	–
49 µM	92 µM	CCCCCCCC1C=C(Cl)CCN1S(=O)(=O)c1ccc(C)cc1 (centres undefined)	50 µM	–
53 µM	72 µM	Cc1ccc(S(=O)(=O)N2CC[C@@H](Cl)C[C@@H]2C2CCCCC2)cc1	15 µM	–
> 100 µM	> 100 µM	Cc1ccc(S(=O)(=O)N2CCC(Br)CC2)cc1	> 100 µM	–
> 100 µM	> 100 µM	CCCCCCC[C@H]1C[C@H](Cl)CCN1S(=O)(=O)c1ccc(C)cc1	54 µM	–
22 µM	39 µM	Cc1ccc(S(=O)(=O)N2CC[C@@H](Br)C[C@@H]2CC(C)C)cc1	14 µM	–
> 100 µM	> 100 µM	Cc1ccc(S(=O)(=O)N2CC[C@@H](Br)C[C@@H]2c2ccccc2)cc1	36 µM	–
> 100 µM	> 100 µM	Cc1ccc(S(=O)(=O)N2CCC(Cl)CC2)cc1	> 100 µM	–

SMILES	GI50 (SW1573 [1])	GI50 (A2780)	GI50 (WiDr [2])	further results
Cc1ccc(S(=O)(=O)N2CCC(Cl)=CC2c2ccccc2)cc1 (centres undefined)	16 µM	17 µM	18 µM	LC50 (SW1573 [1]): 87 µM; TGI (SW1573 [1]): 37 µM; LC50 (50% lethal concentration) (WiDr [2]): 91 µM; TGI (WiDr [2]): 77 µM; LC50 (50% lethal concentration) (A2780): 86 µM; TGI (A2780): 42 µM
Cc1ccc(S(=O)(=O)N2CCC(Cl)=CC2Cc2ccccc2)cc1 (centres undefined)	6.6 µM	4.8 µM	3.3 µM	LC50 (50% lethal concentration) (WiDr [2]): 79 µM; TGI (WiDr [2]): 14 µM; Activity (WiDr [3]): 81%; Activity (WiDr [4]): 53%; Activity (SW1573 [5]): 25%; Activity (SW1573 [6]): 38%

— ChEMBL document CHEMBL1144642, “Antiproliferative activity of 2-alkyl-4-halopiperidines and 2-alkyl-4-halo-1,2,5,6-tetrahydropyridines in solid tumor cell lines” (2007)
